From ChEMBL document CHEMBL3525985, “Regiospecificity and stereospecificity of human UDP-glucuronosyltransferases in the glucuronidation of estriol, 16-epiestriol, 17-epiestriol, and 13-epiestradiol” (Drug Metab Dispos, 2013)

How the values were obtained:
Type in all cases: ADME
[1] = target: T1, UDP-glucuronosyltransferase 2B7 (Homo sapiens, UniProt P16662); assay: Drug metabolism assessed as recombinant human C-terminal His-tagged UGT2B7-mediated 16-epiestriol-16-glucuronide formation at 5 mg after 5 hrs by NMR spectroscopic analysis in presence of UDPGA
T1 sequence (P16662 whole entry): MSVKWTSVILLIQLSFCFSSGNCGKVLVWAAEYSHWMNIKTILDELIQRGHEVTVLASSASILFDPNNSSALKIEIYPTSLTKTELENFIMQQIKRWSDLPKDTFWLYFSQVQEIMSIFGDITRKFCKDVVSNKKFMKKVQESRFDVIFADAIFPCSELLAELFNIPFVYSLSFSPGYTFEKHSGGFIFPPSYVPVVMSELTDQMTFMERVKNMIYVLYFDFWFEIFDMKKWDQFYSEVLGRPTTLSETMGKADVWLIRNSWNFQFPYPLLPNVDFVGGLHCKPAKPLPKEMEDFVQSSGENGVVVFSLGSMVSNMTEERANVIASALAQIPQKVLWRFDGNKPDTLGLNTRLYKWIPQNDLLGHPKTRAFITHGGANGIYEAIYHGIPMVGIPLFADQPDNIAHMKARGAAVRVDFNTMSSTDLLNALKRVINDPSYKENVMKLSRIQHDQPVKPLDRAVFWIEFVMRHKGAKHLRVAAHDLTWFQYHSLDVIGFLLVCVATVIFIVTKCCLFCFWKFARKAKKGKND

[2] = target: T2, UDP-glucuronosyltransferase 1A4 (Homo sapiens, UniProt P22310); assay: Drug metabolism assessed as recombinant human C-terminal His-tagged UGT1A4-mediated estradiol-17-glucuronide formation at 200 uM after 15 to 60 mins by HPLC analysis in presence of UDPGA; details: recombinant enzyme
T2 sequence (P22310 whole entry): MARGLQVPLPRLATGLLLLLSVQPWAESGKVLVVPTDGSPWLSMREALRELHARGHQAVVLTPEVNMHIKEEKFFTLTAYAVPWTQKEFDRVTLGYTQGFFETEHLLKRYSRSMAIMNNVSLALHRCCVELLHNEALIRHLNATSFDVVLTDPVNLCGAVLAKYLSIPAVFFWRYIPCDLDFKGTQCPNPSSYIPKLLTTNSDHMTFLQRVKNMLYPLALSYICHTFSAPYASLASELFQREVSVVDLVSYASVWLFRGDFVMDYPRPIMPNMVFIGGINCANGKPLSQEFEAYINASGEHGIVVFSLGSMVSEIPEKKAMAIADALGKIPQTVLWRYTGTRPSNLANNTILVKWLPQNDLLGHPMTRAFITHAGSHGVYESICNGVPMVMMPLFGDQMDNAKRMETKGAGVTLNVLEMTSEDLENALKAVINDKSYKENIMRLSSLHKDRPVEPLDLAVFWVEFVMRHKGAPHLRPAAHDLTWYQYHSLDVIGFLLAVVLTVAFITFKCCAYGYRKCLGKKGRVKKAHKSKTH
How it was run: (§1)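 Screening at a single substrate concentration of 200 μM, in triplicate. The reaction used 5 or 50 µg of UGT-enriched insect cell membranes in 50 mM phosphate pH 7.4 with 10 mM MgCl₂ and 5 mM UDPGA, 10% final DMSO. Incubation was 15–60 min at 37°C. Perchloric acid stopped the reaction and supernatants were analysed by HPLC. Controls lacked UDPGA. Rates were normalized to relative UGT expression level.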

[3] = target: T1, UDP-glucuronosyltransferase 2B7; assay: Drug metabolism assessed as recombinant human C-terminal His-tagged UGT2B7-mediated 17-epiestriol-17-glucuronide formation at 200 uM after 15 to 60 mins by HPLC analysis in presence of UDPGA; details: recombinant enzyme
How it was run: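 Membranes (5 or 50 µg) from insect cells expressing His-tagged UGT2B7, with 200 µM aglycone in 50 mM phosphate pH 7.4, 10 mM MgCl₂, 5 mM UDPGA and 10% DMSO (final), 15–60 min at 37°C. Stopped with perchloric acid on ice, supernatant run on HPLC. Done in triplicate with no-UDPGA controls; rates normalized to relative UGT expression.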

[4] = target: T3, UDP-glucuronosyltransferase 1A10 (Homo sapiens, UniProt Q9HAW8); assay: Drug metabolism assessed as recombinant human C-terminal His-tagged UGT1A10-mediated 17-epiestriol-3-glucuronide formation at 200 uM after 15 to 60 mins by HPLC analysis in presence of UDPGA; details: recombinant enzyme; how it was run: as §1
T3 sequence (Q9HAW8 whole entry): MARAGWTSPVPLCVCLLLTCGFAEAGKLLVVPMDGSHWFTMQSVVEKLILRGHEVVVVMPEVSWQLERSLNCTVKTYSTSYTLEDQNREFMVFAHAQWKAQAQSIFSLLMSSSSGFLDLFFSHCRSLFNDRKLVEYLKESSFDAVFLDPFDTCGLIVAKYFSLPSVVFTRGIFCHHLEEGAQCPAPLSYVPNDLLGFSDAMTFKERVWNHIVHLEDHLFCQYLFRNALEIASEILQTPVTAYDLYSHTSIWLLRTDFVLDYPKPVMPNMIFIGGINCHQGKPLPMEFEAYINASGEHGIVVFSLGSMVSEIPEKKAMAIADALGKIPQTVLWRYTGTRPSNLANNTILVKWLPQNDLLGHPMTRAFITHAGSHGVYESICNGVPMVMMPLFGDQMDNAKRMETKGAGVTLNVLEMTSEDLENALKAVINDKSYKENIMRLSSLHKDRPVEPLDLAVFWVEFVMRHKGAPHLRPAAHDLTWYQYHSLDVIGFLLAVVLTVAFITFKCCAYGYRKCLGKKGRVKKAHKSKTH

[5] = target: T4, UDP-glucuronosyltransferase 1A3 (Homo sapiens, UniProt P35503); assay: Drug metabolism assessed as recombinant human C-terminal His-tagged UGT1A3-mediated 17-epiestriol-3-glucuronide formation at 200 uM after 15 to 60 mins by HPLC analysis in presence of UDPGA; details: recombinant enzyme; how it was run: as §1
T4 sequence (P35503 whole entry): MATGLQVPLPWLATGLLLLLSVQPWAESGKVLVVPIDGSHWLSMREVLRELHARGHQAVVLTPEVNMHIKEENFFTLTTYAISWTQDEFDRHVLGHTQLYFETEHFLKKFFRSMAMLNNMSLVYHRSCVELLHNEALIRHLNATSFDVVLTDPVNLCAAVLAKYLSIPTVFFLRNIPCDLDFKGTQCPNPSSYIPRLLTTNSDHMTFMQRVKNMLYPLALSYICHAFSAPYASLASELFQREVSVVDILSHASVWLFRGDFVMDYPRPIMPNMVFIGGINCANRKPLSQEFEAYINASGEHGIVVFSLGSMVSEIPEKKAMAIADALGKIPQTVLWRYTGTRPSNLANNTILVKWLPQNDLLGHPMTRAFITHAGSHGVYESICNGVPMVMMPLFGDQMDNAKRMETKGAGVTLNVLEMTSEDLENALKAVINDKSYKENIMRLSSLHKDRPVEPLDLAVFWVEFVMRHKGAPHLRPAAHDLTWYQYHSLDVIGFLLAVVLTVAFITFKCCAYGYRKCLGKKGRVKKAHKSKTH

C[C@]12CC[C@@H]3c4ccc(O)cc4CC[C@H]3[C@@H]1C[C@H](O)[C@@H]2O [EPIESTRIOL]
Drug metabolism [1]: metabolite_detected

C[C@]12CC[C@@H]3c4ccc(O)cc4CC[C@H]3[C@@H]1CC[C@@H]2O [ESTRADIOL]
Drug metabolism [2]: metabolite_detected

C[C@]12CC[C@@H]3c4ccc(O)cc4CC[C@H]3[C@@H]1C[C@@H](O)[C@H]2O
Drug metabolism [3]: metabolite_detected | Drug metabolism [4]: metabolite_detected | Drug metabolism [5]: metabolite_detected
